Laboratory results taken from ChEMBL document CHEMBL3865819, “Myrsinane, Premyrsinane, and Cyclomyrsinane Diterpenes from Euphorbia falcata as Potassium Ion Channel Inhibitors with Selective G Protein-Activated Inwardly Rectifying Ion Channel (GIRK) Blocking Effects” (J Nat Prod, 2016).

Assays:
Format in all cases: cell-based
[1] = molecular target: T1, Kir3.1/Kir3.4 (Homo sapiens) (UniProt P48549+P48544); assay: Inhibition of GTPgammaS-induced activation of GIRK1/4 (unknown origin) expressed in HEK293 cells assessed as decrease in channel current at 1 uM after 2 mins at -40 mV holding potential by automated patch-clamp electrophysiology assay
How it was run: (§1)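 Whole-cell automated planar patch clamp on HEK-293 cells stably expressing GIRK1/4 (Kir3.1/3.4). Internal solution carries 0.9 mM GTPγS to activate channels; bath switched from 4 mM K+ to high-K+ (25 mM KCl) external, pH 7.4. Step to 60 mV, ramp to −140 mV, 100 ms at −140 mV, ~0.1 Hz; inward current read at −140 mV. After 3 min control, 1 then 10 μM for ~2 min each; K+-free solution baseline; two to three cells.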

[2] = molecular target: T1, Kir3.1/Kir3.4 (Homo sapiens); assay: Inhibition of GTPgammaS-induced activation of GIRK1/4 (unknown origin) expressed in HEK293 cells assessed as decrease in channel current at 10 uM after 2 mins at -40 mV holding potential by automated patch-clamp electrophysiology assay; how it was run: as §1
[3] = molecular target: T2, hERG (KCNH2) (Homo sapiens, UniProt Q12809); assay: Inhibition of human ERG expressed in HEK293 cells assessed as decrease in channel current at 3 uM after 3 mins at -80 mV holding potential by automated patch-clamp electrophysiology assay; details: HEK293 cells that express hERG
T2 sequence (Q12809 whole entry): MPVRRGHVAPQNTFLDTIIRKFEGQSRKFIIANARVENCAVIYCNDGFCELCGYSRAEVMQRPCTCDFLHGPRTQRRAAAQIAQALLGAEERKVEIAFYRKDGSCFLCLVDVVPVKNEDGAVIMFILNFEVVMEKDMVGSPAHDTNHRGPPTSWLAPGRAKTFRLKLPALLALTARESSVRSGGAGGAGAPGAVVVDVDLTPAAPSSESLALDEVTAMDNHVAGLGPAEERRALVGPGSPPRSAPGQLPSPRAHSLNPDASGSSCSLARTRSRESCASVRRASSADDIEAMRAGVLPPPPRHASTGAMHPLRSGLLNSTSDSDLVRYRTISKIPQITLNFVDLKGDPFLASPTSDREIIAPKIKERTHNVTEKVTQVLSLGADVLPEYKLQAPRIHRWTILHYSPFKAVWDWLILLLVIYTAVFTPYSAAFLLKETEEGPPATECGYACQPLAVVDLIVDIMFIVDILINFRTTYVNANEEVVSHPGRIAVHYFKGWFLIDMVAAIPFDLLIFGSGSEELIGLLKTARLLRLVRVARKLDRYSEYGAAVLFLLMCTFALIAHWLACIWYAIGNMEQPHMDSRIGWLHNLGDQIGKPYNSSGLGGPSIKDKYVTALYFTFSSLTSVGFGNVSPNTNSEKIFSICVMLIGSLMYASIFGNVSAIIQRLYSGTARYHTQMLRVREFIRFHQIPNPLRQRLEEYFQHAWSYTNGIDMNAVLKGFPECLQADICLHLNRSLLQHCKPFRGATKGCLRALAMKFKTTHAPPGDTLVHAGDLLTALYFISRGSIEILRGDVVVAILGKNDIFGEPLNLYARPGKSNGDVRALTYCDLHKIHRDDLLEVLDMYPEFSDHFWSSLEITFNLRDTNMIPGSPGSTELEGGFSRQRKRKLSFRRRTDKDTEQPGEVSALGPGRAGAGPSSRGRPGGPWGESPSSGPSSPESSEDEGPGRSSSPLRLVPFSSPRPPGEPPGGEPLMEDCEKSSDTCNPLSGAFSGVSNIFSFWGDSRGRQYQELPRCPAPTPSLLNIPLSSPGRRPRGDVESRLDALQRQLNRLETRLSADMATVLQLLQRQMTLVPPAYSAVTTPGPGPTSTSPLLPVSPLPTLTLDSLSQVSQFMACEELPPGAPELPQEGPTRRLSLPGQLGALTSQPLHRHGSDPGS
How it was run: (§2)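 HEK-293 cells stably transfected with hERG (Kv11.1), whole-cell automated planar patch clamp. External solution 4 mM KCl, pH 7.4; internal KCl/KF/EGTA, pH 7.2. Protocol: 100 ms −40 mV reference step, 3 s at 20 mV, then 1 s at −40 mV for the outward tail current. After control, 3, 10, 30 μM cumulative, ~3 min each; amitriptyline 10 μM reference, then wash-out; two or three cells; DMSO ≤0.3% final.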

[4] = molecular target: T2, hERG (KCNH2); assay: Inhibition of human ERG expressed in HEK293 cells assessed as decrease in channel current at 10 uM after 3 mins at -80 mV holding potential by automated patch-clamp electrophysiology assay; details: HEK293 cells that express hERG; how it was run: as §2
[5] = molecular target: T2, hERG (KCNH2); assay: Inhibition of human ERG expressed in HEK293 cells assessed as decrease in channel current at 30 uM after 3 mins at -80 mV holding potential by automated patch-clamp electrophysiology assay; details: HEK293 cells that express hERG; how it was run: as §2

CCC(C)C(=O)O[C@H]1C(=O)[C@@]23CO[C@@](C)([C@H](OC(C)=O)[C@@]4(OC(C)=O)C[C@](C)(OC(=O)c5cccnc5)[C@H](OC(=O)C(C)C)[C@@H]4[C@H]2OC(C)=O)[C@@H]3[C@@H]2[C@H]1C[C@]2(C)OC(C)=O (stereo not given in full) gave an inhibition [1] of 23%, an inhibition [2] of 69% and an inhibition at 0.05 h, 3 µM [3] of 20%. The inhibition at 0.05 h, 10 µM [4] was 54% and the inhibition at 0.05 h, 30 µM [5] was 82%.
CCC(=O)O[C@@H]1[C@@H]2[C@@H](OC(C)=O)[C@@]34CO[C@@](C)([C@H](OC(C)=O)[C@@]2(OC(C)=O)C[C@H]1C)[C@@H]3[C@@H]1[C@@H](C[C@]1(C)OC(C)=O)[C@@H](OC(=O)C(C)C)C4=O showed an inhibition [1] of 30%, an inhibition [2] of 70% and an inhibition at 0.05 h, 3 µM [3] of 0%. For the same molecule, the inhibition at 0.05 h, 10 µM [4] was 23% and the inhibition at 0.05 h, 30 µM [5] was 33%.
Work on CCC(=O)O[C@@H]1[C@@H]2[C@@H](OC(=O)c3ccccc3)[C@@]3(COC(=O)C(C)C)[C@H]4[C@H](C=C[C@H]3OC(C)=O)C(C)(C)O[C@]4(C)C(=O)[C@@]2(OC(C)=O)C[C@@H]1C yielded an inhibition [1] of 21%, an inhibition [2] of 47% and an inhibition at 0.05 h, 3 µM [3] of 11%. For the same molecule, the inhibition at 0.05 h, 10 µM [4] was 24% and the inhibition at 0.05 h, 30 µM [5] was 40%.
For CCC(=O)O[C@@H]1[C@@H]2[C@@H](OC(C)=O)[C@@]34CO[C@@](C)([C@H](OC(C)=O)[C@@]2(O)C[C@@H]1C)[C@@H]3[C@@H]1[C@@H](C[C@]1(C)OC(C)=O)[C@@H](OC(=O)c1ccccc1)C4=O, the inhibition [1] was 19%, the inhibition [2] was 54% and the inhibition at 0.05 h, 3 µM [3] was 12%. It also gave an inhibition at 0.05 h, 10 µM [4] of 21% and an inhibition at 0.05 h, 30 µM [5] of 45%.
For CCC(C)C(=O)O[C@H]1C(=O)[C@@]23CO[C@@](C)([C@H](OC(C)=O)[C@@]4(OC(C)=O)C[C@](C)(O)[C@H](OC(=O)C(C)C)[C@@H]4[C@H]2OC(C)=O)[C@@H]3[C@@H]2[C@H]1C[C@]2(C)OC(C)=O (stereo not given in full), the inhibition [1] was 14%, the inhibition [2] was 26% and the inhibition at 0.05 h, 3 µM [3] was 12%. It also gave an inhibition at 0.05 h, 10 µM [4] of 22% and an inhibition at 0.05 h, 30 µM [5] of 32%.
In the case of CCC(C)C(=O)O[C@H]1C(=O)[C@@]23CO[C@@](C)([C@H](OC(C)=O)[C@@]4(OC(C)=O)C[C@](C)(OC(=O)c5ccccc5)[C@H](OC(=O)C(C)C)[C@@H]4[C@H]2OC(C)=O)[C@@H]3[C@@H]2[C@H]1C[C@]2(C)OC(C)=O (stereo not given in full), the inhibition [1] is reported as 26%, the inhibition [2] is reported as 70% and the inhibition at 0.05 h, 3 µM [3] is reported as 14%. The inhibition at 0.05 h, 10 µM [4] was 30% and the inhibition at 0.05 h, 30 µM [5] was 40%.
CCC(=O)O[C@@H]1[C@@H]2[C@@H](OC(C)=O)[C@@]34CO[C@@](C)([C@H](OC(C)=O)[C@@]2(OC(C)=O)C[C@]1(C)OC(=O)c1ccccc1)[C@@H]3[C@@H]1[C@@H](C[C@]1(C)OC(C)=O)[C@@H](OC(=O)C(C)CC)C4=O (stereo not given in full) showed an inhibition [1] of 20%, an inhibition [2] of 64% and an inhibition at 0.05 h, 3 µM [3] of 16%. It also gave an inhibition at 0.05 h, 10 µM [4] of 31% and an inhibition at 0.05 h, 30 µM [5] of 52%.
CC(=O)OC[C@@]12[C@H](OC(=O)c3ccccc3)[C@H]3[C@@H](OC(=O)C(C)C)[C@@H](C)C[C@]3(OC(C)=O)C(=O)[C@@]3(C)OC(C)(C)[C@@H](C=C[C@H]1OC(C)=O)[C@H]23 showed an inhibition [1] of 26%, an inhibition [2] of 61% and an inhibition at 0.05 h, 3 µM [3] of 13%. It also gave an inhibition at 0.05 h, 10 µM [4] of 24% and an inhibition at 0.05 h, 30 µM [5] of 43%.
CC(=O)O[C@@H]1C=C[C@H]2[C@@H]3[C@]1(COC(=O)C(C)C)[C@H](OC(=O)c1ccccc1)[C@H]1[C@@H](OC(=O)C(C)C)[C@@H](C)C[C@]1(O)C(=O)[C@@]3(C)OC2(C)C was tested, and the inhibition [1] was 21%, the inhibition [2] was 54% and the inhibition at 0.05 h, 3 µM [3] was 20%. The inhibition at 0.05 h, 10 µM [4] was 33% and the inhibition at 0.05 h, 30 µM [5] was 46%.
For CCC(=O)O[C@@H]1[C@@H]2[C@@H](OC(C)=O)[C@@]34CO[C@@](C)([C@H](OC(C)=O)[C@@]2(OC(C)=O)C[C@]1(C)OC(=O)c1cccnc1)[C@@H]3[C@@H]1[C@@H](C[C@]1(C)OC(C)=O)[C@@H](OC(=O)C(C)C)C4=O, the inhibition [1] was 35%, the inhibition [2] was 65% and the inhibition at 0.05 h, 3 µM [3] was 11%. For the same molecule, the inhibition at 0.05 h, 10 µM [4] was 22% and the inhibition at 0.05 h, 30 µM [5] was 42%.
For CC(=O)O[C@@H]1C[C@H]2[C@@H]([C@@H]3[C@]1(COC(=O)c1cccnc1)[C@H](OC(=O)c1ccccc1)[C@H]1[C@@H](OC(=O)C(C)C)[C@@H](C)C[C@]1(O)C(=O)[C@@]3(C)OC(C)=O)C2(C)C, the inhibition [1] was 28%, the inhibition [2] was 48% and the inhibition at 0.05 h, 3 µM [3] was 14%. The inhibition at 0.05 h, 10 µM [4] was 29% and the inhibition at 0.05 h, 30 µM [5] was 53%.
CC(=O)O[C@@H]1[C@H]2[C@@H](OC(=O)C(C)C)[C@@](C)(OC(=O)c3cccnc3)C[C@]2(OC(C)=O)[C@@H](OC(C)=O)[C@]2(C)OC[C@]13C(=O)[C@H](OC(=O)C(C)C)[C@@H]1C[C@](C)(OC(C)=O)[C@@H]1[C@@H]23 gave an inhibition [1] of 8%, an inhibition [2] of 57% and an inhibition at 0.05 h, 3 µM [3] of 8%. It also gave an inhibition at 0.05 h, 10 µM [4] of 19% and an inhibition at 0.05 h, 30 µM [5] of 30%.
CC(=O)O[C@@H]1[C@H]2[C@@H](OC(=O)C(C)C)[C@@](C)(OC(=O)c3ccccc3)C[C@]2(OC(C)=O)[C@@H](OC(C)=O)[C@]2(C)OC[C@]13C(=O)[C@H](OC(=O)C(C)C)[C@@H]1C[C@](C)(OC(C)=O)[C@@H]1[C@@H]23 showed an inhibition [1] of 33%, an inhibition [2] of 77% and an inhibition at 0.05 h, 3 µM [3] of 14%. For the same molecule, the inhibition at 0.05 h, 10 µM [4] was 24% and the inhibition at 0.05 h, 30 µM [5] was 53%.
In the case of CC(=O)OC1O[C@@]2(C)[C@H](OC(=O)c3ccccc3)[C@@]3(OC(C)=O)C[C@H](C)[C@H](OC(=O)C(C)C)[C@@H]3[C@@H](OC(C)=O)[C@@]13[C@H](OC(=O)c1cccnc1)C[C@H]1[C@@H]([C@@H]23)C1(C)C (stereo not given in full), the inhibition [1] is reported as 18%, the inhibition [2] is reported as 37% and the inhibition at 0.05 h, 3 µM [3] is reported as 48%. For the same molecule, the inhibition at 0.05 h, 10 µM [4] was 68% and the inhibition at 0.05 h, 30 µM [5] was 78%.
For CCC(=O)O[C@@H]1[C@@H]2[C@@H](OC(C)=O)[C@@]34CO[C@@](C)([C@H](OC(C)=O)[C@@]2(OC(C)=O)C[C@]1(C)O)[C@@H]3[C@@H]1[C@@H](C[C@]1(C)OC(C)=O)[C@@H](OC(=O)C(C)CC)C4=O (stereo not given in full), the inhibition [1] was 11%, the inhibition [2] was 24% and the inhibition at 0.05 h, 3 µM [3] was 8%. For the same molecule, the inhibition at 0.05 h, 10 µM [4] was 20% and the inhibition at 0.05 h, 30 µM [5] was 33%.
Molecule CCCCCC(=O)O[C@@H]1[C@@H]2[C@@H](O)[C@]34CC[C@H]5[C@@H]([C@H]3[C@@](C)(OC4)[C@H](OC(C)=O)[C@@]2(O)C[C@@H]1C)C5(C)C has an inhibition [1] of 30%, an inhibition [2] of 69% and an inhibition at 0.05 h, 3 µM [3] of 19%. For the same molecule, the inhibition at 0.05 h, 10 µM [4] was 40% and the inhibition at 0.05 h, 30 µM [5] was 55%.
